Source: ChEMBL document CHEMBL5352425, “Discovery of the 4-aminopiperidine-based compound EM127 for the site-specific covalent inhibition of SMYD3” (Eur J Med Chem, 2022)
Active and inactive are the calls of the source. The rule behind the calls is not given here.

Assays:
[1] = biological target: T1, Histone-lysine N-methyltransferase SMYD3 (Homo sapiens) (UniProt Q9H7B4); test: Binding affinity to full length recombinant SMYD3 (unknown origin) overexpressed in Escherichia coli Rosetta cells assessed as covalent adduct formation by SPR analysis
T1 sequence (whole entry): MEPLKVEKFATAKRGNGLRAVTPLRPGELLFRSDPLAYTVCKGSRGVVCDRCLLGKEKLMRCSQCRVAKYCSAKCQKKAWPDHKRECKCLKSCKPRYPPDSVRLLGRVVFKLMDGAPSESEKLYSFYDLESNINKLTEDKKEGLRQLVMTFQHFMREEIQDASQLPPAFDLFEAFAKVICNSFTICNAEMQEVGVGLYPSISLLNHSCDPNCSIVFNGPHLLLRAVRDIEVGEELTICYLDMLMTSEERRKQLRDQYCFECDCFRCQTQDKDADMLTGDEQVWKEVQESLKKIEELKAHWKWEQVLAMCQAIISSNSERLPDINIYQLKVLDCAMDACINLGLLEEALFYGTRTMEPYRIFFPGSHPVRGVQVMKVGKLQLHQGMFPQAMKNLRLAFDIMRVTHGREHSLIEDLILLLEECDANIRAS
Outline: (§1)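 SPR on Biacore X100 at 15 °C: SMYD3 amine-coupled on CM5 chips at 6500–10000 RU, immobilised in HBS-T pH 7.4. Analysis buffer Tris-HCl 50 mM, NaCl 150 mM, 2 mM DTT, 0.05% Tween-20, 2% DMSO, pH 8.0, with or without SAM at saturating concentration. Equilibrium responses solvent-corrected.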

[2] = biological target: T1, Histone-lysine N-methyltransferase SMYD3 (Homo sapiens); test: Inhibition of full length recombinant SMYD3 (unknown origin) at 50 uM measured for 1 hr by LC-ESI-MS analysis relative to control
Outline: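 SMYD3 preincubated 1 h at 23 °C with compound (SMYD3 5 μM, compound 50 μM, 2% DMSO), or at 5 μM compound for 1 or 24 h. Stopped with H2O/AcCN/FA, peptide methylation quantified by LC-ESI-MS. Duplicate.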

[3] = biological target: T1, Histone-lysine N-methyltransferase SMYD3 (Homo sapiens); test: Inhibition of SMYD3 in human HCT-116 cells assessed as decrease in ERK1/2 phosphorylation measured for 48 to 72 hrs by immunoblotting analysis; format: cell-based; conditions: dose <= 5.0 µM, time 48-72 hrs
Outline: (§2)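 HCT116 or MDA-MB-231 cells treated with compound, DMSO as control. Whole-cell lysates in Tris/EDTA/NaCl/1% Triton X-100 with protease and phosphatase inhibitors. 20 μg protein run on 7.5% SDS-PAGE and blotted to nitrocellulose, probed for phospho-ERK1/2 (Thr202/Tyr204), total ERK1/2 and cleaved PARP, with actin as loading control.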

MDA-MB-231 [4] = test: Downregulation of C-MET mRNA expression in human MDA-MB-231 cells at 0.5 uM by RT-qPCR analysis; format: functional, cell-based
Outline: (§3)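 MDA-MB-231 or SMYD3-knockout (CRISPR/Cas9) MDA-MB-231 cells in DMEM/10% FBS treated 48 h with 0.5–50 μM compound, or 72 h with reference inhibitor at 10–50 μM; DMSO control. Total RNA extracted with TRI reagent, CDK2, c-MET, FN1 and N-CAD transcripts measured by RT-qPCR and quantified by the ddCT method.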

MDA-MB-231 [5] = test: Effect on N-cadherin mRNA expression in SMYD3 knockout human MDA-MB-231 cells at 0.5 to 5 uM measured for 48 to 72 hrs by RT-qPCR analysis; format: functional, cell-based; conditions: dose 0.5-5 µM, time 48-72 hrs; outline: as §3
[6] = biological target: T1, Histone-lysine N-methyltransferase SMYD3 (Homo sapiens); test: Binding affinity to full length recombinant SMYD3 (unknown origin) overexpressed in Escherichia coli Rosetta cells assessed as inactivation constant measured after 1 hr by LC-MS analysis
[7] = biological target: T1, Histone-lysine N-methyltransferase SMYD3 (Homo sapiens); test: Inhibition of SMYD3 in human MDA-MB-231 cells assessed as decrease in ERK1/2 phosphorylation measured for 48 to 72 hrs by immunoblotting analysis; format: cell-based; conditions: dose <= 5.0 µM, time 48-72 hrs; outline: as §2
MDA-MB-231 [8] = test: Downregulation of CDK2 mRNA expression in human MDA-MB-231 cells at 0.5 uM by RT-qPCR analysis; format: functional, cell-based; outline: as §3
[9] = biological target: T2, Histone-lysine N-methyltransferase SMYD3 (Homo sapiens, UniProt Q9H7B4); test: Binding affinity to full length recombinant SMYD3 (unknown origin) overexpressed in Escherichia coli Rosetta cells assessed as dissociation constant by SPR analysis; outline: as §1
T2 sequence (Q9H7B4 whole entry): T1 sequence (whole entry)

[10] = biological target: T1, Histone-lysine N-methyltransferase SMYD3 (Homo sapiens); test: Inhibition of SMYD3 in human MDA-MB-231 cells assessed as decrease in ERK1/2 phosphorylation upto 5 uM by immunoblotting analysis; format: cell-based; conditions: time 48-72 hrs, TDE = time-dependent effect; outline: as §2
[11] = biological target: T1, Histone-lysine N-methyltransferase SMYD3 (Homo sapiens); test: Binding affinity to full length recombinant SMYD3 (unknown origin) at Cys186 residue overexpressed in Escherichia coli Rosetta cells assessed as covalent adduct formation at 1 to 100 uM measured after 1 hr by LC-MS analysis relative to control; conditions: dose 1-100 µM
Outline: (§4)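 Recombinant SMYD3 expressed in E. coli Rosetta 2, final 10 μM, incubated at 23 °C in Tris 50 mM pH 8.0, 75 mM NaCl with compound at final 1, 10 or 100 μM, or equimolar 10 μM with sampling at 0–24 h. Samples DTT-denatured at 56 °C, iodoacetamide-alkylated, digested overnight with trypsin plus chymotrypsin at 30 °C, then analysed by LC-MS/MS on Q-ToF for adducted peptides. Triplicate.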

[12] = biological target: T1, Histone-lysine N-methyltransferase SMYD3 (Homo sapiens); test: Binding affinity to full length recombinant SMYD3 (unknown origin) at Cys186 residue overexpressed in Escherichia coli Rosetta cells assessed as covalent adduct formation at 1 to 100 uM measured for 24 hrs by LC-MS analysis relative to control; conditions: dose 1-100 µM; outline: as §4
[13] = biological target: T1, Histone-lysine N-methyltransferase SMYD3 (Homo sapiens); test: Inhibition of SMYD3 in human HCT-116 cells assessed as increase in cleaved PARP level at 5 uM measured for 48 to 72 hrs by immunoblotting analysis; conditions: time 48-72 hrs
[14] = Stability in human plasma measured at 6 hrs by LC-MS analysis; format: ADME, cell-free
Outline: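 Compound spiked to final 10 μM into healthy-volunteer human plasma and held at 37 °C with gentle agitation. At 0–360 min, proteins precipitated with ice-cold acetonitrile containing propranolol internal standard. Supernatant dried, reconstituted, analysed by LC-MS with SIM (m/z 312; IS 260). Analyte/IS peak-area ratio followed over time, relative to time 0.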

MDA-MB-231 [15] = test: Effect on c-MET mRNA expression in SMYD3 knockout human MDA-MB-231 cells at 0.5 to 5 uM measured for 48 to 72 hrs by RT-qPCR analysis; format: functional, cell-based; conditions: dose 0.5-5 µM, time 48-72 hrs; outline: as §3
[16] = biological target: T1, Histone-lysine N-methyltransferase SMYD3 (Homo sapiens); test: Inhibition of SMYD3 in human HCT-116 cells assessed as decrease in ERK1/2 phosphorylation upto 5 uM by immunoblotting analysis; format: cell-based; conditions: time 48-72 hrs, TDE = time-dependent effect; outline: as §2
[17] = biological target: T1, Histone-lysine N-methyltransferase SMYD3 (Homo sapiens); test: Inhibition of SMYD3 in human MDA-MB-231 cells assessed as decrease in cleaved PARP level at 5 uM measured for 48 to 72 hrs by immunoblotting analysis; format: cell-based; conditions: time 48-72 hrs; outline: as §2
MDA-MB-231 [18] = test: Effect on CDK2 mRNA expression in SMYD3 knockout human MDA-MB-231 cells at 0.5 to 5 uM measured for 48 to 72 hrs by RT-qPCR analysis; format: functional, cell-based; conditions: dose 0.5-5 µM, time 48-72 hrs; outline: as §3
[19] = biological target: T1, Histone-lysine N-methyltransferase SMYD3 (Homo sapiens); test: Binding affinity to full length recombinant SMYD3 (unknown origin) at Cys186 residue overexpressed in Escherichia coli Rosetta cells assessed as covalent adduct formation at 1 to 100 uM by LC-MS analysis; conditions: dose 1-100 µM, time <= 24.0 hrs, TDE = time-dependent effect; outline: as §4
[20] = biological target: T2, Histone-lysine N-methyltransferase SMYD3; test: Binding affinity to full length recombinant SMYD3 (unknown origin) overexpressed in Escherichia coli Rosetta cells assessed as inhibition constant measured after 1 hr by LC-MS analysis
[21] = biological target: T2, Histone-lysine N-methyltransferase SMYD3; test: Inhibition of full length recombinant SMYD3 (unknown origin) measured at 24 hrs
[22] = biological target: T1, Histone-lysine N-methyltransferase SMYD3 (Homo sapiens); test: Inhibition of full length recombinant SMYD3 (unknown origin) at 5 uM measured at 24 hrs by LC-ESI-MS analysis relative to control
[23] = biological target: T1, Histone-lysine N-methyltransferase SMYD3 (Homo sapiens); test: Binding affinity to full length recombinant SMYD3 (unknown origin) at Cys186 residue overexpressed in Escherichia coli Rosetta cells assessed as covalent adduct formation measured for 24 hrs by LC-MS analysis; conditions: dose 1-100 µM; outline: as §4
[24] = biological target: T1, Histone-lysine N-methyltransferase SMYD3 (Homo sapiens); test: Binding affinity to full length recombinant SMYD3 (unknown origin) overexpressed in Escherichia coli Rosetta cells assessed as Kinact/Ki ratio measured after 1 hr by LC-MS analysis
MDA-MB-231 [25] = test: Effect on FN1 mRNA expression in SMYD3 knockout human MDA-MB-231 cells at 0.5 to 5 uM measured for 48 to 72 hrs by RT-qPCR analysis; format: functional, cell-based; conditions: dose 0.5-5 µM, time 48-72 hrs; outline: as §3
MDA-MB-231 [26] = test: Downregulation of CDK2 mRNA expression in human MDA-MB-231 cells at 50 uM measured for 48 to 72 hrs by RT-qPCR analysis; format: functional, cell-based; conditions: time 48-72 hrs; outline: as §3
MDA-MB-231 [27] = test: Downregulation of c-MET mRNA expression in human MDA-MB-231 cells at 50 uM measured for 48 to 72 hrs by RT-qPCR analysis; format: functional, cell-based; conditions: time 48-72 hrs; outline: as §3
MDA-MB-231 [28] = test: Downregulation of FN1 mRNA expression in human MDA-MB-231 cells at 50 uM measured for 48 to 72 hrs by RT-qPCR analysis; format: functional, cell-based; conditions: time 48-72 hrs; outline: as §3
MDA-MB-231 [29] = test: Downregulation of N-cadherin mRNA expression in human MDA-MB-231 cells at 50 uM measured for 48 to 72 hrs by RT-qPCR analysis; format: functional, cell-based; conditions: time 48-72 hrs; outline: as §3
[30] = biological target: T1, Histone-lysine N-methyltransferase SMYD3 (Homo sapiens); test: Inhibition of SMYD3 in human HCT-116 cells assessed as decrease in cleaved PARP level at 5 uM measured for 48 to 72 hrs by immunoblotting analysis; format: cell-based; conditions: time 48-72 hrs; outline: as §2
MDA-MB-231 [31] = test: Antiproliferative activity against in human MDA-MB-231 cells assessed as reduction in cell viability measured after 48 hrs by trypan blue staining based phase contrast microscopic analysis; format: functional
Outline: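 MDA-MB-231 cells in DMEM with 10% FBS and penicillin/streptomycin at 37 °C, 5% CO2, treated 48 h at 5 μM (vehicle 0.5% DMSO, DMSO control). Floating plus trypsinized adherent cells pooled, mixed with 0.01% trypan blue, unstained and stained cells counted by phase-contrast microscopy, % viable cells calculated. Mean ± SD, n=3.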

Compound | Activity [1] | inhibition [2] [%] | inhibition [3] | inhibition [7] | Kd [9] [µM] | inhibition [10] | inhibition [16] | inhibition [17] | IC50 [21] [µM] | inhibition [22] [%] | Activity [23] | also measured
Cc1cc(C(=O)N2CCC(NC(=O)CCl)CC2)no1 | inactive | < 5 | – | – | – | – | – | – | – | – | – | –
O=C1Cc2cc(C(=O)N[C@H]3C[C@H]4CC[C@@H](C3)C4S(=O)(=O)CC3CCN(CCCC(F)(F)F)CC3)c(Cl)cc2N1 (some centres not stated) | – | 100 | – | – | – | – | – | – | 0.689 | 50.2 | – | Activity (MDA-MB-231 [26]): Active; Activity (MDA-MB-231 [27]): Active; Activity (MDA-MB-231 [28]): Active; Activity (MDA-MB-231 [29]): Active
NC1CCN(C(=O)c2cc(C3CC3)on2)CC1 | – | 5 | – | – | – | – | – | – | – | – | – | –

Continued, in another order:

Activity [1] | inhibition [2] [%] | inhibition [3] | inhibition [7] | Kd [9] [µM] | inhibition [10] | inhibition [16] | inhibition [17] | IC50 [21] [µM] | inhibition [22] [%] | Activity [23] | Compound | also measured
Active | 92.1 | Dose-Dependent Effect | Dose-Dependent Effect | 13 | Tde | Tde | Active | 0.37 | 85.6 | Dose-Dependent Effect | O=C(NC1CCN(C(=O)CCl)CC1)c1cc(C2CC2)on1 | Activity (MDA-MB-231 [4]): Active; Activity (MDA-MB-231 [5]): inactive; Kinact [6]: 4.49 10^-4/s; Activity (MDA-MB-231 [8]): Active; Activity [11]: 50%; Activity [12]: 100%; inhibition [13]: Active; remaining at 6 h [14]: 76%; Activity (MDA-MB-231 [15]): inactive; Activity (MDA-MB-231 [18]): inactive; Activity [19]: Tde; Ki [20]: 6.11 µM; Ratio [24]: 73.5 M⁻¹ s⁻¹; Activity (MDA-MB-231 [25]): inactive
Active | 14 | – | – | – | – | – | – | – | – | Dose-Dependent Effect | O=C(CCl)NC1CCN(C(=O)c2cc(C3CC3)on2)CC1 | –
– | 29.1 | Dose-Dependent Effect | Dose-Dependent Effect | 32 | Tde | Tde | inactive | – | – | – | O=C(NC1CCNCC1)c1cc(C2CC2)on1 | inhibition [30]: inactive; Activity (MDA-MB-231 [31]): inactive
